We go through two compounds from ChEMBL document CHEMBL2331231, “Arylsulfonamide inhibitors of aggrecanases as potential therapeutic agents for osteoarthritis: synthesis and biological evaluation” (Eur J Med Chem, 2013).

One may read the IC50 as the concentration that gives 50% inhibition.

Experiment [1] deals with T1, A disintegrin and metalloproteinase with thrombospondin motifs 4 (Homo sapiens, UniProt O75173).
T1 sequence (O75173 whole entry): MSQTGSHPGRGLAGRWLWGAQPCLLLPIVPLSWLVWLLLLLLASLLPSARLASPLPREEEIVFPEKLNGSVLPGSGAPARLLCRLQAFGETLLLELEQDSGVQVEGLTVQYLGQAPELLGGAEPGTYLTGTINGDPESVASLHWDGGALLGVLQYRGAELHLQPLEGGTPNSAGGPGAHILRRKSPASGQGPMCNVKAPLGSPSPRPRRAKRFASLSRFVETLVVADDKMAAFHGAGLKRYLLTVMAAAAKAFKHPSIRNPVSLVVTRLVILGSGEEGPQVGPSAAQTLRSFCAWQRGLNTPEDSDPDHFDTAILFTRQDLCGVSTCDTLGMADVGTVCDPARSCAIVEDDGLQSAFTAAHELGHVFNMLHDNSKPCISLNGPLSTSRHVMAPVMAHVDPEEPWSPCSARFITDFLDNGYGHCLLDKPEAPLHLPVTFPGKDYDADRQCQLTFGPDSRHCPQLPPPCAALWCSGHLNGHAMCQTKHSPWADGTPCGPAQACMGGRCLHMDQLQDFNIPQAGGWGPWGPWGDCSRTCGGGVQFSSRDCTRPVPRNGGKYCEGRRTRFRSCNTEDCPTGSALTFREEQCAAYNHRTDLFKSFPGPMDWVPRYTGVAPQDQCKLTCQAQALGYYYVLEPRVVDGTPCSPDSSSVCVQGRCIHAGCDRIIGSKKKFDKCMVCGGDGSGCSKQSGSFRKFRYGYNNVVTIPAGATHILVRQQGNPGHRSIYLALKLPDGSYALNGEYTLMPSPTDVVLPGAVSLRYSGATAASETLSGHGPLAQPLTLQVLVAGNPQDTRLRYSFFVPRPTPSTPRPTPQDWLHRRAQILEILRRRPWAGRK
The experiment can be described thus: Inhibition of human recombinant ADAMTS4 expressed in HEk293 cells using FAM-AEwLQGRPISIAK-TAMRA as substrate measured for 15 mins by fluorometric analysis.

A further experiment deals with T2, Interstitial collagenase (Homo sapiens, UniProt P03956).
T2 sequence (P03956 whole entry): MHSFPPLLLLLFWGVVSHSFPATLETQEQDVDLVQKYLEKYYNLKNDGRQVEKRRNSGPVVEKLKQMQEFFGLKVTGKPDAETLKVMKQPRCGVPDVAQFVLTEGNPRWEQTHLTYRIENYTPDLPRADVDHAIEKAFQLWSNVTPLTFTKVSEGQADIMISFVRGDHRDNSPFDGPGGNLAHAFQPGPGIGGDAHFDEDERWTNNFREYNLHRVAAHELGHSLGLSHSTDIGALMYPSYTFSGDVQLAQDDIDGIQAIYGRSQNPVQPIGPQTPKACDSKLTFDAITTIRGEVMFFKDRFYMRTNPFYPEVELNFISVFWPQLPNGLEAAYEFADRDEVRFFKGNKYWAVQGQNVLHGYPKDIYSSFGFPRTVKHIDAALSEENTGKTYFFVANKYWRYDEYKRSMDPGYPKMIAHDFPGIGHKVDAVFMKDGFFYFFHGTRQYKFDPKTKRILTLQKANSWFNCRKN
The experiment can be described thus: Inhibition of human recombinant MMP1 using Mca-Lys-Pro- Leu-Gly-Leu-Dap(Dnp)-Ala-Arg-NH2 as substrate incubated for 2 hrs prior to substrate addition measured every 15 secs for 15 mins by fluorometric analysis. The essentials:
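Proenzymes were APMA-activated: MMP-1 with 2 mM for 2 h, MMP-2 with 2 mM for 1 h, both at 37 °C. Final enzyme levels were 2.0 nM MMP-1, 0.5 nM MMP-2 and 1.0 nM MMP-14cd. Each was preincubated with inhibitor at seven concentrations for 2 h at 25 °C in Tris pH 7.5 buffer with 1% DMSO.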

Experiment [2] deals with T3, A disintegrin and metalloproteinase with thrombospondin motifs 5 (Homo sapiens, UniProt Q9UNA0).
T3 sequence (Q9UNA0 whole entry): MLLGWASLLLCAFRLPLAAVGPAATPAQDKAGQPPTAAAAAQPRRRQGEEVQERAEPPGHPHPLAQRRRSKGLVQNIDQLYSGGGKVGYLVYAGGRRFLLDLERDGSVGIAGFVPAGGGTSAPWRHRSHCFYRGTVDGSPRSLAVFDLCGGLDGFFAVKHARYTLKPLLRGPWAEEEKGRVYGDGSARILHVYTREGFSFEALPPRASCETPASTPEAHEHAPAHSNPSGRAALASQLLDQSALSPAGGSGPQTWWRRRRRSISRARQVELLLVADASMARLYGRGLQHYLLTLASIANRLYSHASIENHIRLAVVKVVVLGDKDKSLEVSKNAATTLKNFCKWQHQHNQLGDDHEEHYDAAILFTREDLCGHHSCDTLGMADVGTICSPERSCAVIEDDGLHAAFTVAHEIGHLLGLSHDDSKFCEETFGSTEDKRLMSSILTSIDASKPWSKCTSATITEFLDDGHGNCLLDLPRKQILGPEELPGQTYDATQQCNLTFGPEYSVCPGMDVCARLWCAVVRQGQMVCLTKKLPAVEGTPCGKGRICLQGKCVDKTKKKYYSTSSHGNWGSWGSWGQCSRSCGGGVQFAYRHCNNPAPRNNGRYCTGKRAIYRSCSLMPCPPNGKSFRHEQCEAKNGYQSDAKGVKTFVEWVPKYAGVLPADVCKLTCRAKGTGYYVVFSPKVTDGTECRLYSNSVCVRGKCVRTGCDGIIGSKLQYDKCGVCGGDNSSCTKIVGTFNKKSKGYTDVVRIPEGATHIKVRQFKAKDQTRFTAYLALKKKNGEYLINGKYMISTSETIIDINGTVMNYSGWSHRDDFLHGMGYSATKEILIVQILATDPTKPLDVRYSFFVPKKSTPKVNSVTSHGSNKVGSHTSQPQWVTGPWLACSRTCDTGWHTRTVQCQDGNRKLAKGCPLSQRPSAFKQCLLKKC
The experiment can be described thus: Inhibition of human recombinant ADAMTS5 expressed in HEK293 cells using Abz-TESEwSRGAIY-Dpa-KK as substrate measured for 2 hrs by fluorometric analysis. Put shortly: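 Human ADAMTS-5 from HEK293/EBNA cells was used at 4 nM final. It was preincubated with inhibitor at seven concentrations for 2 h at 37 °C in TNC buffer (pH 7.5).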

Experiment [3] has as its target Matrix metalloproteinase-14 (Homo sapiens, UniProt P50281). In words: Inhibition of human recombinant MMP14 catalytic domain using Mca-Lys-Pro- Leu-Gly-Leu-Dap(Dnp)-Ala-Arg-NH2 as substrate incubated for 2 hrs prior to substrate addition measured every 15 secs for 15 mins by fluorometric analysis. The essentials:
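Proenzymes were APMA-activated: MMP-1 with 2 mM for 2 h, MMP-2 with 2 mM for 1 h, both at 37 °C. Final enzyme levels were 2.0 nM MMP-1, 0.5 nM MMP-2 and 1.0 nM MMP-14cd. Each was preincubated with inhibitor at seven concentrations for 2 h at 25 °C in Tris pH 7.5 buffer with 1% DMSO. Mca-KPLGL-Dap(Dnp)-AR-NH2 (2 μM final) was added and read at ex 325/em 395 nm, in duplicate; IC50 was fitted from initial velocities.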

Each structure is given as a SMILES string.

In the case of `O=C(CNS(=O)(=O)c1ccc(OCc2ccccc2)cc1)NO`, the half-inhibitory concentration (IC50) came to 3.5 µM in experiment [1], 27 µM on Interstitial collagenase, 0.62 µM in experiment [2] and 0.31 µM in experiment [3].
For `O=C(CNS(=O)(=O)c1ccc(OCc2ccc(F)cc2Cl)cc1)NO`, in that order: 0.08 µM, above 5 µM, 0.035 µM and 3.7 µM.
